What all share (format): functional, Heart
What all share (conditions): route intraperitoneal

The subject of assay [1] is Rattus norvegicus. As to the kind of experiment: Cardioprotective effect in Langendorff perfused Wistar rat hearts assessed as ischemic damage measured by rate-pressure product-120 at 40 mg/kg, ip. The method in brief:
(§1)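 Rats pretreated intraperitoneally (test agents 40 mg/kg; reference agents 40 or 1 mg/kg); hearts isolated and Langendorff-perfused through an ischemia-reperfusion cycle. Rate-pressure product at 120 min reperfusion expressed as % of the last preischemic minute. After reperfusion, TTC staining of left ventricle (necrotic white/pale pink, healthy red); injured area given as % of total area. Mean ± SE, n = 4-6 experiments.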

Assay [2] concerns Rattus norvegicus. As to the kind of experiment: Cardioprotective effect in Langendorff perfused Wistar rat hearts assessed as ratio for ischemic injured area to total area at 40 mg/kg, ip. An outline of the steps:
as §1

Assay [3] concerns Rattus norvegicus. The assay is described as follows: Cardioprotective effect in Langendorff perfused Wistar rat hearts assessed as ischemic damage measured by rate-pressure product-120 at 1 mg/kg, ip. The method in brief: as §1
The subject of assay [4] is Rattus norvegicus. As to the kind of experiment: Cardioprotective effect in Langendorff perfused Wistar rat hearts assessed as ratio for ischemic injured area to total area at 1 mg/kg, ip. An outline of the steps: as §1

Take `CC(=O)Nc1ccc(CN2CC3(CC(C)(C)Oc4ccccc43)OCC2=O)cc1` (racemic): the Activity is reported as 59% in the assay with Rattus norvegicus [1] and 22% in the assay on Rattus norvegicus [2].
`CC(=O)Nc1ccc(CN2C[C@@]3(CC(C)(C)Oc4ccccc43)OCC2=O)cc1`: the figures for the Activity in the assay with Rattus norvegicus [1] and in the assay on Rattus norvegicus [2] were 64% and 16%, respectively.
The corresponding values for `CC(=O)Nc1ccc(CN2C[C@]3(CC(C)(C)Oc4ccccc43)OCC2=O)cc1` are 27% and 35%.
`CC1=Nc2ccc(Cl)cc2S(=O)(=O)N1` [DIAZOXIDE]: the Activity in the assay on Rattus norvegicus [1] is given as 45%; in the assay with Rattus norvegicus [2] it was 25%.
`CC1(C)Oc2ccc(C#N)cc2C(N2CCCC2=O)C1O` (stereo not given) [CROMAKALIM]: the Activity in the assay with Rattus norvegicus [3] is reported as 86%; in the assay with Rattus norvegicus [4] it was 23%.

These data come from ChEMBL document CHEMBL1140947, “Enantioselectivity in cardioprotection induced by (S)- (-)-2,2-dimethyl-N-(4'-acetamido-benzyl)-4-spiromorpholone-chromane” (2009).
